The values below come from ChEMBL document CHEMBL1145530, “Synthesis and evaluation of isosteres of N-methyl indolo[3,2-b]-quinoline (cryptolepine) as new antiinfective agents” (Bioorg Med Chem, 2007).

Values after ≈ are worked out from the molar mass of the structure shown. Active and inactive are the calls of the source. No cut-off for these calls is given here.

In assay [1] the test system is Aspergillus fumigatus. In words: Antifungal activity against Aspergillus fumigatus ATCC 90906. Particulars: for MIC: in the assay text read “Antifungal” for “Antibacterial”. The class given is functional, organism-based. The gist of the method:
(§1)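 Broth microdilution following modified NCCLS methods, Franzblau variant for M. intracellulare. DMSO samples serially diluted in saline and tested in duplicate. Inoculum set by 0.5 McFarland. Media: C. albicans SDB or RPMI 1640; C. neoformans SDB; A. fumigatus YM broth (MIC) or RPMI-1640 + 5% Alamar Blue (IC50); M. intracellulare 7H9/OADC + 5% Alamar Blue. Top final concentration 20 µg/mL.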

In assay [2] the test system is Mycobacterium intracellulare. Nature of the assay: Antibacterial activity against Mycobacterium intracellular ATCC 23068. The class given is functional, organism-based. Summed up:
as §1

In assay [3] the test system is Leishmania donovani. Nature of the assay: Antileishmanial activity against Leishmania donovani promastigotes. The class given is functional, organism-based. Summed up: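 L. donovani promastigotes from a 3-day culture in RPMI 1640 with 10% FCS, diluted to 5×10^5/mL. Drug dilutions made directly in the cell suspension. 48 h at 26 °C. Growth measured by Alamar Blue fluorescence at 544/590 nm. IC50 and IC90 from percent growth versus concentration.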

A short description of assay [4]: Anti-infective activity against Plasmodium falciparum D6 infected red blood cells. The class given is functional.
Assay [5] has as its system Plasmodium falciparum. Nature of the assay: Anti-infective activity against Plasmodium falciparum W2 in erythrocytes. The class given is functional, organism-based.
The test system of assay [6] is Vero. In words: Cytotoxicity against Vero cells. The class given is cell-based. Conditions: Chlorocebus sabaeus. The gist of the method:
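VERO monkey kidney […] seeded at 25,000 cells/well and grown 24 h, then exposed to compound for 48 h, highest concentration 23.8 µg/ml. Viability by neutral red uptake. IC50 from growth-inhibition curves. DMSO as vehicle control.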

Assay [7] deals with Candida albicans. In words: Antifungal activity against Candida albicans ATCC 90028. The assay is classed as functional. Summed up:
as §1

The subject of assay [8] is Cryptococcus neoformans. In words: Antifungal activity against Cryptococcus neoformans ATCC 90113. The assay is classed as functional, organism-based. The gist of the method:
as §1

In assay [9] the test system is Plasmodium falciparum. Nature of the assay: Anti-infective activity against Plasmodium falciparum D6 infected red blood cells up to 4.76 ug/mL. The class given is functional.
Assay [10] deals with Plasmodium falciparum. Nature of the assay: Anti-infective activity against Plasmodium falciparum W2 in erythrocytes up to 4.76 ug/mL. The assay is classed as functional, organism-based.

In general, MIC refers to the least concentration at which growth counts as inhibited. Low readings indicate greater potency, high ones weaker potency. The IC50 is the concentration that gives 50% inhibition. A high value points to weaker potency in that assay. For the molecule `C[n+]1c2ccccc2cc2sc3ccccc3c21.[I-]`, the MIC in [1] was more than 20 µg/mL. Moreover, the IC50 in assay [2] was more than 20 µg/mL; in assay [3] it was 0.35 µg/mL; in assay [4], 1.6 µg/mL; in [5] it was 2 µg/mL; in assay [6], more than 23.8 µg/mL.

On to `C[n+]1c2ccccc2cc2[nH]c3ccccc3c21.[I-]` [CRYPTOLEPTINE IODIDE], for which the MIC in assay [7] was 2 µg/mL; in assay [1], more than 20 µg/mL. Moreover, the IC50 was 15 µg/mL in assay [2]; 0.23 µg/mL in [3]; 0.18 µg/mL in [4]; 0.35 µg/mL in assay [5]; 3.2 µg/mL in assay [6].

Regarding `[I-].c1ccc(CCCCC[n+]2cccc3sc4ccccc4c32)cc1`, the figures for the MIC in [7], in [8] and in assay [1] were more than 20 µg/mL, 20 µg/mL and 20 µg/mL, respectively. The IC50 in assay [2] was 1.5 µg/mL; in assay [3], 1.2 µg/mL; in assay [4], 0.27 µg/mL; in assay [5] it was 0.22 µg/mL; in assay [6] it was 20 µg/mL.

Turning to `C[n+]1c2ccc(Cl)cc2cc2sc3ccccc3c21.[I-]`, the MIC in assay [7] is 2 µg/mL; in [8], 15 µg/mL; in assay [1], 4 µg/mL. The IC50 in assay [2] was more than 20 µg/mL; in [3], 0.42 µg/mL; in [4], 4 µg/mL; in assay [5], 2.8 µg/mL; in assay [6], more than 23.8 µg/mL.

As for `C[C@@H]1CC[C@H]2[C@@H](C)C(=O)O[C@@H]3O[C@@]4(C)CC[C@@H]1[C@]32OO4` [ARTEMISININ], the figures for the IC50 in assay [4], in assay [5] and in assay [6] were 0.02 µg/mL (≈ 0.0708 µM), 0.02 µg/mL (≈ 0.0708 µM) and more than 4.7 µg/mL, respectively.

For the molecule `C[n+]1c2ccccc2cc2oc3ccccc3c21.[I-]`, the MIC in [7] and in assay [8] was more than 20 µg/mL in each case. Further, the IC50 in assay [1] was 15 µg/mL; in [2] it was more than 20 µg/mL; in assay [3], 2.2 µg/mL; in [4] it was 0.28 µg/mL; in [5], 0.28 µg/mL; in [6] it was more than 23.8 µg/mL.

On to `C[n+]1cccc2sc3ccccc3c21.[I-]`, for which the minimum inhibitory concentration (MIC) in assay [7], in [8] and in [1] was more than 20 µg/mL each time. Further, the IC50 in assay [2] is more than 20 µg/mL; in assay [4], 1.5 µg/mL; in assay [5] it was 1.2 µg/mL; in assay [6], more than 23.8 µg/mL.

For `CN(C)c1ccc2sc3ccc[n+](C)c3c2c1`, the MIC in [7], in [8] and in [1] was more than 20 µg/mL in each case. Moreover, the IC50 in assay [2] was 15 µg/mL; in [3], 3 µg/mL; in assay [4], 0.18 µg/mL; in assay [5] it was 0.2 µg/mL; in assay [6], more than 23.8 µg/mL.

`COc1ccc2c(c1)cc1sc3ccccc3c1[n+]2C.[I-]`: the MIC in assay [7] was more than 20 µg/mL; in [1], 20 µg/mL. The IC50 in [8] was 8 µg/mL; in assay [2] it was more than 20 µg/mL; in [3] it was 0.6 µg/mL; in assay [4], 0.74 µg/mL; in assay [5], 0.74 µg/mL; in assay [6], more than 23.8 µg/mL.

For the molecule `CCN(CC)CCCC(C)Nc1ccnc2cc(Cl)ccc12` (centres undefined) [CHLOROQUINE], the IC50 in assay [4] was 0.02 µg/mL (≈ 0.0625 µM); in assay [6] it was more than 4.7 µg/mL.

As to `C[n+]1c2c(cc3ccccc31)Cc1ccccc1-2.[I-]`, the MIC in assay [7], in assay [8] and in assay [1] was more than 20 µg/mL in each case. For the same molecule, in assay [2], the IC50 is more than 20 µg/mL.

For `C[n+]1c2ccccc2cc2sc3ccccc3c21.O=S(=O)([O-])C(F)(F)F`, the results for the MIC in assay [7] and in assay [8] were 10 µg/mL and more than 20 µg/mL, respectively. Further, the IC50 in assay [1] was 6.5 µg/mL; in assay [2] it was 15 µg/mL; in assay [3], 0.27 µg/mL; in assay [4], 0.34 µg/mL; in [5] it was 0.3 µg/mL; in assay [6] it was more than 23.8 µg/mL.

As for `C[n+]1cccc2sc3ccc([N+](=O)[O-])cc3c21.[I-]`, the minimum inhibitory concentration (MIC) in assay [7], in assay [8] and in assay [1] was more than 20 µg/mL throughout. Also, the concentration for half-maximal inhibition (IC50) in [2] is more than 20 µg/mL; in assay [3] it was more than 40 µg/mL; in assay [4], 0.4 µg/mL; in assay [5] it was 0.46 µg/mL; in [6], more than 23.8 µg/mL.

Turning to `C[n+]1c2ccc(C#N)cc2cc2sc3ccccc3c21.[I-]`, the MIC is more than 20 µg/mL in assay [7], more than 20 µg/mL in assay [8] and 20 µg/mL in assay [1]. Besides, the IC50 was more than 20 µg/mL in assay [2], 2.6 µg/mL in assay [3] and more than 23.8 µg/mL in [6]. The result in assay [9] and in [10] was inactive.

In turn, `O=C(O)c1cn(C2CC2)c2cc(N3CCNCC3)c(F)cc2c1=O` [CIPROFLOXACIN] gave a half-maximal inhibitory concentration (IC50) in assay [2] of 0.35 µg/mL (≈ 1.06 µM).

On to `C[n+]1c2ccc(C(N)=O)cc2cc2sc3ccccc3c21.[I-]`, for which the MIC in [7], in [8] and in [1] was more than 20 µg/mL each time. For the same molecule, the results for the IC50 in [2], in assay [3] and in assay [6] were more than 20 µg/mL, 40 µg/mL and more than 23.8 µg/mL, respectively. Further, the result in assay [9] and in [10] was inactive.

In the case of `C[n+]1c2ccc(C(=O)O)cc2cc2sc3ccccc3c21.[I-]`, the MIC is more than 20 µg/mL in [7], more than 20 µg/mL in assay [8] and 10 µg/mL in [1]. The concentration for half-maximal inhibition (IC50) was determined as 20 µg/mL in [2], 0.39 µg/mL in [3], 4.5 µg/mL in [5] and 7 µg/mL in assay [6]. In addition, the result in [9] was inactive.

As to `N=C(N)c1ccc(OCCCCCOc2ccc(C(=N)N)cc2)cc1` [PENTAMIDINE], in assay [3], the IC50 was determined as 0.7 µg/mL (≈ 2.06 µM).

For `C[C@@H]1[C@H](O)[C@@H](C)/C=C/C=C/C=C/C=C/C=C/C=C/C=C/[C@H](O[C@@H]2O[C@H](C)[C@@H](O)[C@H](N)[C@@H]2O)C[C@@H]2O[C@](O)(C[C@@H](O)C[C@@H](O)[C@H](O)CC[C@@H](O)C[C@@H](O)CC(=O)O[C@H]1C)C[C@H](O)[C@H]2C(=O)O` [AMPHOTERICIN B], the figures for the MIC in [7] and in [8] were 0.25 µg/mL (≈ 0.271 µM) and 0.95 µg/mL (≈ 1.03 µM), respectively. In assay [1], the IC50 was found to be 0.85 µg/mL (≈ 0.92 µM).
